We go through five compounds from paper PMC2718129 (Molecular cancer therapeutics, 2009).

The subject of series [1] is AKT phosphorylation (Ser473, Thr308) in U87MG tumor xenografts. Nature of the series: Pharmacodynamic AKT phosphorylation in U87MG xenografts. The series is classed as in vivo, athymic mice.
For series [2], the system named is U87MG human glioblastoma xenografts. Nature of the series: U87MG glioblastoma xenograft efficacy study. The series is classed as in vivo, athymic mice. The settings on record: for T/C (final tumor weights) / tumor growth inhibition: U87MG xenografts; for tolerability of doses: i.p. dosing for 14 days.
The conditions of series [3]: mice, 10 mg/kg; cited from earlier work.
The next series relates to LoVo cells. Briefly: Antiproliferative GI50 assay, LoVo. It counts as cell-based. The settings on record: Homo sapiens, 96 h, read-out: antiproliferative GI50. The procedure, abridged:
(§1)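 Cells grown in DMEM with 2 mmol/L glutamine, penicillin/streptomycin and 10% FBS at 37°C in 5% CO2, and mycoplasma-negative by PCR. Continuous 96 h exposure to test compound. Proliferation was read by Alamar Blue or sulforhodamine B, and GI50 was taken as the concentration giving 50% inhibition of proliferation.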

The test system of a further series is SNUC2B cells. Nature of the series: Antiproliferative GI50 assay, SNUC2B. The series is classed as cell-based. The settings on record: Homo sapiens, SNU-C2B, 96 h, read-out: antiproliferative GI50. The essentials:
as §1

Series [4] relates to IGROV-1 human ovarian cancer xenografts. Nature of the series: IGROV-1 ovarian cancer xenograft efficacy study. It counts as in vivo, athymic mice. The settings on record: IGROV-1 xenografts.
Another series deals with HCT116 cells. Briefly: Antiproliferative GI50 assay, HCT116. It counts as cell-based. The settings on record: Homo sapiens, HCT-116, 96 h, read-out: antiproliferative GI50. The essentials: as §1
The subject of series [5] is poly(ADP-ribose) polymerase cleavage in U87MG xenografts. Nature of the series: PARP cleavage in U87MG xenografts. It counts as in vivo, athymic mice. The settings on record: 4 hours after oral dosing with 25 to 150 mg/kg.
Series [6] deals with forkhead transcription factor translocation. The settings on record: read-out: 50% inhibition of forkhead transcription factor translocation; previously reported; cited from earlier work.
Series [7] relates to U87MG human glioblastoma xenografts. The settings on record: PTEN-null U87MG glioblastoma xenografts; cited from earlier work.
The subject of series [8] is AKT phosphorylation (Ser473, Thr308) in U87MG tumor xenografts. The settings on record: for a short time; cited from earlier work.
A short description of series [9]: Pharmacokinetics of PI-540 and PI-620 in BALB/c mice. The settings on record: for volume of distribution: female BALB/c mice, 10 mg/kg i.v.; for plasma clearance / oral bioavailability / terminal half-life in plasma / terminal half-life in tissues / spleen to plasma ratio: mice; for plasma clearance / terminal half-life in plasma / terminal half-life in tissues / spleen to plasma ratio: 10 mg/kg; for oral bioavailability: 10 mg/kg i.v. and p.o.; for terminal half-life in plasma / terminal half-life in tissues: after i.v. administration; for spleen to plasma ratio: following i.v. dosing. The series is classed as in vivo.

In series [10] the test system is phosphorylation of GSK3β Ser9 in U87MG cells. Nature of the series: Electrochemiluminescent immunoassay. It counts as cell-based, human. The procedure, abridged:
(§2)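 U87MG cells were seeded at 8 × 10^4 cells/mL and treated 48 h later for 2 or 8 h with 5 to 500 nmol/L inhibitor. Cells were lysed and freeze-thawed once at -80°C, and lysate went directly onto Meso Scale multiplex phospho/total plates with overnight sample incubation before secondary antibody. One well from each of three independent plates was read. IC50 is given as mean ±SD.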

Another series deals with p110γ (Homo sapiens, UniProt P48736). Nature of the series: Phosphatidylinositide 3-kinase scintillation proximity assay, p110γ. The series is classed as biochemical. The settings on record: read-out: IC50 against p110γ; 1 μmol/L ATP.
Series [11] concerns phosphorylation of GSK3β in U87MG tumor xenografts. Nature of the series: Pharmacodynamic GSK3β phosphorylation in U87MG xenografts. It counts as in vivo, athymic mice. The settings on record: 50 mg/kg b.i.d or 100 mg/kg u.i.d i.p. for 4 days.
Series [12] deals with panel of human cancer cell lines and human umbilical vein endothelial cells. Nature of the series: Antiproliferative GI50 assay, cell line panel. The settings on record: 96 hours continuous exposure. It counts as cell-based. The procedure, abridged: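 Tumor lines were grown in DMEM with 2 mmol/L glutamine, antibiotics and 10% FBS at 37°C in 5% CO2, and read by Alamar Blue or sulforhodamine B. Pooled HUVEC were used at passages 3 to 8 and read by an alkaline phosphatase assay. Exposure was continuous for 96 h. GI50 is the mean of three independent determinations.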

The subject of series [13] is phosphorylation of p70S6K Thr421/Ser424 in U87MG cells. Briefly: Electrochemiluminescent immunoassay. The series is classed as cell-based, human. The settings on record: at 2 hours and, more potently, at 8 hours. The essentials:
as §2

In series [14] the test system is phosphorylation of S6 ribosomal protein Ser235/Ser236 in U87MG cells. Briefly: Electrochemiluminescent immunoassay. The settings on record: at 2 hours and, more potently, at 8 hours. The series is classed as cell-based, human. The essentials: as §2
In series [15] the test system is phosphorylation of AKT (Thr308, Ser473) in U87MG cells. Nature of the series: Electrochemiluminescent immunoassay. The series is classed as cell-based, human. The settings on record: 2 or 8 h. The essentials: as §2
The mark [16] stands for this setting: 25 mg/kg daily p.o. for 19 days.
Setting [17] is: 25 mg/kg oral daily for 13 days.
Where [18] appears, read: 50 mg/kg b.i.d or 100 mg/kg u.i.d i.p. for 4 days, at 1 hour.
Setting [19] is: 50 mg/kg b.i.d. i.p. for 14 days, 50 mg/kg.
Where [20] appears, read: 25 mg/kg b.i.d i.p. for 14 days, 25 mg/kg.
Where [21] appears, read: 50 mg/kg u.i.d i.p. for 14 days.

For orientation: GI50 means the concentration that inhibits growth by half. The T/C is the result in the treated group divided by that in the control group, in per cent.

SMILES strings stand for the structures. pIC50: −log10 of the molar value. Several values for one entry are separate records, joined by “and”; a condition that tells them apart may be missing. Equal entries are not always repeated. Where two headings read alike, the source gives them in different places.

Sequence of p110γ (P48736 whole entry, species assumed): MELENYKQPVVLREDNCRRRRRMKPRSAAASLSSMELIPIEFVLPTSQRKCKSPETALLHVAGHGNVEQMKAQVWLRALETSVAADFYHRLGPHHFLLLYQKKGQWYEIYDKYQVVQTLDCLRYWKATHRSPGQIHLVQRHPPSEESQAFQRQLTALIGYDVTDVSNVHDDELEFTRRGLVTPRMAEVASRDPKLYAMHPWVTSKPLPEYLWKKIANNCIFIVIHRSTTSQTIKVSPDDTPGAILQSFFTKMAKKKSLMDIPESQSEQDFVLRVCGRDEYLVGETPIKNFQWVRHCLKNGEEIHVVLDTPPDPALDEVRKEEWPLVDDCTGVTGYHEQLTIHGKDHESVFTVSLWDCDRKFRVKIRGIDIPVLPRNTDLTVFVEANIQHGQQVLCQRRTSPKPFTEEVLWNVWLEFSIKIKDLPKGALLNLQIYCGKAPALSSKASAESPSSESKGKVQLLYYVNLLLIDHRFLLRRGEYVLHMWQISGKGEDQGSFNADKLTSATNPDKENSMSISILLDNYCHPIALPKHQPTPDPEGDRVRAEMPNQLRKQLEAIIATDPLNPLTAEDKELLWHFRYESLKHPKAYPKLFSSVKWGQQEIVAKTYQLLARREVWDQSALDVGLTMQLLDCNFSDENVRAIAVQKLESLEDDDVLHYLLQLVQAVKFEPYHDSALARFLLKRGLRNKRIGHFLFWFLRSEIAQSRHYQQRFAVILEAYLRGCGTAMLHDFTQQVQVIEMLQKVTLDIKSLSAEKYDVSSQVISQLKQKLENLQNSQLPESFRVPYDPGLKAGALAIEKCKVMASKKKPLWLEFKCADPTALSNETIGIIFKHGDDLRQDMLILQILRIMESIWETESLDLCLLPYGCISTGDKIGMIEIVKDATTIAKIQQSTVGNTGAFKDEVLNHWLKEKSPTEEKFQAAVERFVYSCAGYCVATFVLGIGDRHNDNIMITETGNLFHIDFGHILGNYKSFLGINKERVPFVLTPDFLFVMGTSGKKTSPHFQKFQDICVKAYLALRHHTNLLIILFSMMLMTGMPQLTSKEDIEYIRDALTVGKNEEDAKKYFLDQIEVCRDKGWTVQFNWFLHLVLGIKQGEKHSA

As for `CS(=O)(=O)N1CCN(Cc2cc3nc(-c4cccc5[nH]ncc45)nc(N4CCOCC4)c3s2)CC1` [GDC-0941, 2-(1H-Indazol-4)-6-(4-methanesulfonyl-piperazin-1-ylmethyl)-4-morpholin-4-yl-thieno[3,2-d]pyrimidine], the “levels of activated AKT Ser473 in tumor” value in series [1] (150 mg/kg daily p.o. for 19 days, 4 hours after the last dose) is “undetectable”. Besides, the “duration of maintained inhibition of AKT Ser473 phosphorylation in tumor” value in [1] (oral dosing) is above 8 h. The results for the “T/C (final tumor weights)” value in series [2] (setting [16]) and in [2] (150 mg/kg daily p.o. for 19 days) were 23.4% and 2.3%, respectively. Also, the tumor growth inhibition was 76.6% in series [2] (setting [16]); 98% and 97.7% in [2] (150 mg/kg daily p.o. for 19 days, 150 mg/kg); 49.5% in series [4] (setting [17]); 80% and 80.3% in [4] (150 mg/kg oral daily for 13 days, 150 mg/kg). Also, in [2] (athymic mice, 25 to 150 mg/kg daily p.o. for 19 days, all groups gained weight at similar rates to controls), the tolerability of therapy result is on record as “well tolerated”. Besides, the oral bioavailability in series [3] is recorded as 78%. In addition, the values for the GI50 in the series with LoVo cells, in the series on SNUC2B cells and with HCT116 cells were 0.18 µM, 1.63 µM and 0.905 µM, respectively. Moreover, the T/C is reported as 50.5% in [4] (setting [17]) and 19.7% in series [4] (150 mg/kg oral daily for 13 days). In addition, the “poly(ADP-ribose) polymerase cleavage in tumor samples” value in [5] was “clear increase”.

Regarding `Oc1cccc(-c2nc(N3CCOCC3)c3oc4ncccc4c3n2)c1` [PI-103], the figures for the GI50 in the series with LoVo cells and with SNUC2B cells were 0.022 µM and 0.827 µM, respectively. The pIC50 in series [6] is 7.52. The “growth inhibition in xenografts” value in [7] was above 50%. Besides, in [8], the “inhibition of phosphorylation of AKT Ser473 in tumor” value is at most 50%.

Consider `CN1CCN(Cc2cc3nc(-c4cccc(O)c4)nc(N4CCOCC4)c3s2)CC1` [PI-540], for which, in series [1] (setting [18]), the “inhibition of phosphorylation on AKT Ser473 in tumor” value was above 50% and the “inhibition of phosphorylation on AKT Thr308 in tumor” value is recorded as above 50%. Also, in series [9], the volume of distribution was 300 mL, the plasma clearance result was “high”, the oral bioavailability is listed as below 10% and the “terminal half-life in plasma” value came to 0.24 h. Besides, in series [9], the “terminal half-life in tissues” value came to 7.6 h and the “spleen to plasma ratio” value stood at 31. Further, in series [2] (setting [19]), the “T/C (final tumor weights)” value was 34% and 33.9%; the tumor growth inhibition is 66% and 66.1%. In [2] (athymic mice), the tolerability of doses result was “very well tolerated”. Besides, the “fold less potent in inhibiting phosphorylation of GSK3β Ser9 compared with phosphorylation of AKT” value in [10] was 10 fold. Moreover, at p110γ, the pIC50 was below 6.52. In addition, in [11], the “inhibition of phosphorylation of GSK3β in tumor” value was “no detectable inhibition”. The “growth inhibition potency in each cell line of the panel” value in series [12] was “submicromolar”.

With `OCCN1CCN(Cc2cc3nc(-c4cccc(O)c4)nc(N4CCOCC4)c3s2)CC1` [PI-620], in series [9], the volume of distribution came out at 206 mL, the plasma clearance entry was “high”, the oral bioavailability is given as below 10% and the “terminal half-life in plasma” value was 0.9 h. In series [9], the “terminal half-life in tissues” value was found to be 4.3 h and the “spleen to plasma ratio” value was determined as 13.9. Moreover, in [2] (setting [20]), the “T/C (final tumor weights)” value is 27% and 26.7%; the tumor growth inhibition was 73% and 73.3%. In series [2] (setting [21]), the “T/C (final tumor weights)” value is 44.8% and the tumor growth inhibition came to 55.2%. Besides, the tolerability of doses result in series [2] (athymic mice) is “very well tolerated”. Also, the pIC50 at p110γ was below 6.52. Also, the “growth inhibition potency in each cell line of the panel” value in series [12] is “submicromolar”.

As to `CO[C@H]1C[C@@H]2CC[C@@H](C)[C@@](O)(O2)C(=O)C(=O)N2CCCC[C@H]2C(=O)O[C@H]([C@H](C)C[C@@H]2CC[C@@H](O)[C@H](OC)C2)CC(=O)[C@H](C)/C=C(\C)[C@@H](O)[C@@H](OC)C(=O)[C@H](C)C[C@H](C)/C=C/C=C/C=C/1C` [Rapamycin], in series [13], the “effect on phosphorylation of p70S6K” value is reported as “inhibited”. Moreover, in series [10] (2 or 8 h), the “effect on phosphorylation of GSK3β” value is “did not affect”. For the same compound, the “effect on phosphorylation of S6 ribosomal protein” value in [14] is “inhibited”. In addition, in [15], the “effect on phosphorylation of AKT” value is “did not affect”.
